pKi: −log10 of the molar value.
How the values were obtained:
hLPA5 [1] = target: T1, hLPA5 (Homo sapiens, UniProt Q9H1C0); experiment: LPA5 calcium mobilization assay; format: cell-based
In short: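 RH7777-hLPA5 cells were plated on poly-D-lysine at 20,000 cells/well in 0.2% FBS medium for 18–20 h at 37 °C. They were loaded 45 min with Calcium 5 dye in HBSS, 20 mM HEPES and 2.5 mM probenecid, pH 7.4. Eight test-compound concentrations were pre-incubated for 15 min at 37 °C, then hexadecyl LPA 16:0 EC80 (30 nM) was added at 10 s. Fluorescence (485/525 nm) was read every 1 s for 90 s. IC50 came from a three-parameter logistic fit of RFU. Duplicate determinations; two or at least three independent experiments.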

hLPA5 [2] = target: T1, hLPA5; experiment: LPA5 TR-FRET Lance Ultra cAMP assay; format: cell-based
[3] = Bidirectional MDCK-MDR1 permeability; format: in vitro ADME; conditions: dog; for Papp B→A at 90 min, 10 μM: MDCK-MDR1, pH 7.4, Papp (B-to-A), MDCK-MDR1 Transwell
In short: (§1)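 MDCK-mdr1 cells (passage 5) were grown on polycarbonate Transwell supports for 3 days and rinsed with warm HBSS. They were pre-incubated 30 min at 37 °C in HBSS with 10 mM HEPES and 0.25% BSA, pH 7.4, then TEER was measured. Test compound at 10 μM went to the apical donor (A-to-B) or basolateral donor (B-to-A) side, at 37 °C with light agitation. Receiver was sampled at 30, 60 and 90 min and analysed by LC-MS/MS. Papp came from dQ/dt, area 1.12 cm2 and initial donor concentration. Atenolol and propranolol were references.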

P-glycoprotein (MDR1) = experiment: Bidirectional MDCK-MDR1 permeability; format: in vitro ADME; conditions: dog, MDCK-MDR1, pH 7.4
In short: as §1

MDCK-mdr1 cells = experiment: Bidirectional MDCK-MDR1 permeability; format: in vitro ADME; conditions: MDCK-MDR1 Transwell, 10 μM
In short: as §1

[4] = test system: CFA-induced nociceptive hypersensitivity in rats; experiment: CFA-induced inflammatory pain model, von Frey mechanical nociception; format: in vivo, Sprague-Dawley rats; conditions: i.p.; for effect on CFA-induced nociceptive hypersensitivity: 17.8 mg/kg; for duration of effect in CFA model: 65 and 66 at 17.8 mg/kg, 2 at 32 mg/kg
[5] = test system: >50 GPCRs (NIMH Psychoactive Drug Screening Program panel); experiment: NIMH PDSP radioligand binding panel; conditions: < 50% inhibition at 10 μM or pKi ≤ 6
LPA1–LPA4 receptors = experiment: LPA1–LPA3 calcium mobilization; format: cell-based; conditions: 10 μM in Ca2+ for LPA1–LPA3 and cAMP for LPA4
In short: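 Selectivity was tested with test compound at 10 μM. LPA1–LPA3 calcium mobilization was run externally in CHO cells over-expressing each receptor, under the provider's protocols. LPA4 was a TR-FRET cAMP assay in LPA4-overexpressing CHO cells, following the LPA5 cAMP method but against 250 nM hexadecyl LPA 16:0 (EC80).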

[6] = Metabolic stability in rat liver microsomes; format: in vitro ADME; conditions: pH 7.4
In short: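 Rat liver microsomes (0.5 mg/mL protein) were used in 100 mM potassium phosphate, pH 7.4, at 37 °C, with NADPH at 1 mM final. Samples were taken at 0, 5, 15, 30 and 45 min and quenched 1:1 in cold acetonitrile containing labetalol and glyburide. Parent was measured by LC-MS/MS, and half-life and in vitro clearance were calculated. Two independent experiments in duplicate.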

[7] = test system: fentanyl-induced mechanical hypersensitivity in rats; experiment: Fentanyl; format: in vivo; conditions: i.p.
dopamine D3 = dopamine D3 (Homo sapiens, UniProt P35462); experiment: NIMH PDSP radioligand binding, D3
[8] = test system: locomotor activity in rats; experiment: Locomotor activity; format: in vivo; conditions: 17.8 mg/kg i.p., 60 min pretreatment, P > 0.05
Plasma protein binding = format: in vitro ADME; conditions: rat
In short: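 Equilibrium dialysis: test compound or controls at 1 μM in rat plasma, in triplicate, against buffer across a 12–14K MWCO cellulose membrane. Incubation ran 6 h at 37 °C with light agitation to equilibrium. Plasma and buffer were extracted with cold acetonitrile/methanol (1:1) and quantified by LC-MS/MS against standard curves. Acebutolol (low-bound) and warfarin (high-bound) served as controls.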

[9] = test system: CCI-induced mechanical allodynia in rats; experiment: Chronic constriction injury; format: in vivo, Sprague-Dawley rats; conditions: i.p., 17.8 mg/kg

T1 sequence (Q9H1C0 whole entry): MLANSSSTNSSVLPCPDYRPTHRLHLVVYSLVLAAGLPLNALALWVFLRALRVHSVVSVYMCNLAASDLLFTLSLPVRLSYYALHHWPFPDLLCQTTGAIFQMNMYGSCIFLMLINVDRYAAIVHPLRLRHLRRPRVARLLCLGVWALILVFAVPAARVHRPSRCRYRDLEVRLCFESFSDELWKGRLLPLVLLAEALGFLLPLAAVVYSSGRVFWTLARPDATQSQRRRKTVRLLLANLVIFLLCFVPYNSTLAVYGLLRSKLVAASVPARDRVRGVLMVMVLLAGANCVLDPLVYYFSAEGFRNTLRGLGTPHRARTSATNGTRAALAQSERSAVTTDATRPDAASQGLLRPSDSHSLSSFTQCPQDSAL
Chain of dopamine D3 (P35462 whole entry): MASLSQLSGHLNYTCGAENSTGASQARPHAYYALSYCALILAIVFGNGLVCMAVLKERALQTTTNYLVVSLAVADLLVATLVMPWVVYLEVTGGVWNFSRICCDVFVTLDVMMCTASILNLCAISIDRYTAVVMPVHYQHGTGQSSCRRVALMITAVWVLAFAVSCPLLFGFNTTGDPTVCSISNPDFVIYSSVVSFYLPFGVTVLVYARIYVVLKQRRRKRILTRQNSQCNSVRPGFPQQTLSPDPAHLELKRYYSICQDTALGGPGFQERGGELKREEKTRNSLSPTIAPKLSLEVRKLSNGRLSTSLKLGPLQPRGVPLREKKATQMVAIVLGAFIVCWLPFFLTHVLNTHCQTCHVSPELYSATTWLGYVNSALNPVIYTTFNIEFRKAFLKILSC

fold less potent than 2 (hLPA5 [1]; in both calcium mobilization and cAMP assays) | potency difference between cAMP and calcium mobilization assays (hLPA5 [2]; cAMP potency / calcium mobilization potency) [fold] | Papp B→A at 90 min, 10 μM [3] [×10⁻⁶ cm/s] | efflux ratio at 90 min, 10 μM (P-glycoprotein (MDR1)) | Papp (B-to-A) (MDCK-mdr1 cells) | CLint scaled at 0.75 h [6] [mL/min/kg] | fold more potent than the 4-fluoro analog 65 (hLPA5 [1]; calcium assay) [fold] | fold less potent than 2 (hLPA5 [2]; cAMP assay) [fold] | Papp A→B at 90 min, 10 μM ([3]; MDCK-MDR1, pH 7.4) [×10⁻⁶ cm/s] | pKi (dopamine D3) | fraction unbound at 6 h, 1 μM (Plasma protein binding) | SMILES | effect on CFA-induced nociceptive hypersensitivity [4] | duration of effect in CFA model [4] | affinity for panel receptors [5] | LPA1–LPA4 inhibition (LPA1–LPA4 receptors) [%] | dose achieving statistical significance in OIH model [7] [mg/kg] | effect on fentanyl-induced mechanical hypersensitivity (OIH) [7] | effect on locomotor activity [8] | effect on CCI-induced mechanical allodynia [9]
1.5–2 fold | 4.9 | 31.1 | < 2.5 | 30.4 10^−6 cm/s | 48.4 | – | – | – | – | – | COc1cc2c(C(=O)N3CCC(F)CC3)cn(-c3ccc4scc(C)c4c3)c(=O)c2cc1OC [Compound 65, 4-(4-Fluoropiperidine-1-carbonyl)-6,7-dimethoxy-2-(3-methylbenzo[b]thiophen-5-yl)isoquinolin-1(2H)-one] | markedly alleviated nociceptive hypersensitivity | ~ 5 h | no significant affinity for most of the receptors | <50 | – | – | – | –
– | – | 38.7 | < 2.5 | – | 74.7 | 2 | 1.7 | 30.4 | 6.42 | 0.01 | C#CC1CCN(C(=O)c2cn(-c3ccc4scc(C)c4c3)c(=O)c3cc(OC)c(OC)cc23)CC1 [Compound 66, 4-(4-Ethynylpiperidine-1-carbonyl)-6,7-dimethoxy-2-(3-methylbenzo[b]thiophen-5-yl)isoquinoli-n-1(2H)-one] | markedly alleviated nociceptive hypersensitivity | ~ 5 h | no significant affinity for most of the receptors | <50 | 5.6 | dose-dependently and significantly mitigated this mechanical hypersensitivity | did not have any measurable effect on the locomotor activity | completely reversed this hypersensitivity condition

Source: paper PMC10155261 (European journal of medicinal chemistry, 2022)
